Keap1 Nrf2 FP: Keap1-Nrf2 (human) interaction inhibition | Q14145 | Keap1 Kelch-Nrf2 peptide fluorescence polarization, 1536-well | inhibition, % at 9.4 µM | 340,000 compounds, 0.15% hits; in the data active = inhibition above about 12%;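 note: human Keap1 Kelch domain with fluorescein labeled Nrf2 9mer peptide probe; higher means more block of Keap1 binding to Nrf2 peptide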
Target sequence (Q14145 whole entry, looked up, the tested form may be a part): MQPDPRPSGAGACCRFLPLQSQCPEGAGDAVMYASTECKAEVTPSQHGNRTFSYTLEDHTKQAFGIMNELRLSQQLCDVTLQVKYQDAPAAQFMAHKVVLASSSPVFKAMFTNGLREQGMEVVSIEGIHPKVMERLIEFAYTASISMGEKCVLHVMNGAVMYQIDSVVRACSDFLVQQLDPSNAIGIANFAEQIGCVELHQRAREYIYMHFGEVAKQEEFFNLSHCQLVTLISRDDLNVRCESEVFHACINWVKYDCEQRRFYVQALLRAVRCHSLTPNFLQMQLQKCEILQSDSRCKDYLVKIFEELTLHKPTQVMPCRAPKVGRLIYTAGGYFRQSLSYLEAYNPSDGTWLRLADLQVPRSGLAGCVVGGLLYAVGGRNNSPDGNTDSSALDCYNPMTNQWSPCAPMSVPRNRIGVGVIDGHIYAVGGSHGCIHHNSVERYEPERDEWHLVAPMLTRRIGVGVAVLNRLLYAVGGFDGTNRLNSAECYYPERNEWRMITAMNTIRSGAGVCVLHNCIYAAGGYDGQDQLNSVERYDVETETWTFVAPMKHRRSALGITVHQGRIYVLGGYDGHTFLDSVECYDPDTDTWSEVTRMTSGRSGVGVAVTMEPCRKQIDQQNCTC
miR-122 sensor: inhibitors of miR-122 in Huh7 cells; Huh7 miR-122 Renilla luciferase sensor, 48 h; neutral wells = 0, positive control = 100; activation (reporter increase), % at 12.5 µM; 340,000 compounds, 0.3% hits;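 active = mean replicate activation score at least 90 and every replicate individually at or above 90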;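 note: higher luciferase means less miR-122 activity so hits act as miR-122 inhibitors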
CAL PDZ FP-1: human CAL PDZ-peptide interaction inhibition; purified CAL PDZ, TMR-peptide fluorescence polarization, 1 h; AID 504414; inhibition, % at 20 µM; Q9HD26; 330,000 compounds, 0.02% hits;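 active = highest replicate inhibition of at least 40%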
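Test system: purified CerCALP PDZ construct; Compound dosing: one concentration, 20 µM compound; Also added: TMR-labelled reporter peptide T*-PRC34 bound in PDZ groove; Read-out: inhibition from polarization loss; Controls: unlabelled peptide and DMSO controls; Signal: FP readout, S and P plane fluorescence; Incubation: 1 h at RT.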
CAL PDZ FP-2: inhibitors of human CAL PDZ peptide binding; purified CAL PDZ, TMR-peptide fluorescence polarization, 1 h; inhibition, % at 24.9 µM; 300,000 compounds, 0.92% hits;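 active = mean inhibition of at least 30% with at least half of replicates also reaching 30%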
LANA DNA inh: inhibitors of KSHV LANA C-terminal domain DNA binding. inhibition, % at 9 µM. AID 504423. MBP-C-LANA/FAM-LBS DNA binding, fluorescence polarization. 340,000 compounds, 0.078% hits;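 active = highest replicate inhibition at or above 60% at 9 µM, even if other replicates fall short; inactive = all replicates below 60% inhibition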
Hits are given with their value. Compounds with a hit are over-represented: about 1.1% of the library has one in this group of screens.

C=C(C)CN(CC)C(=O)CSc1ccc(S(=O)(=O)N2CCN(Cc3ccccc3)CC2)cn1 was read as Keap1 Nrf2 FP inactive, miR-122 sensor inactive, CAL PDZ FP-1 inactive, CAL PDZ FP-2 69 and LANA DNA inh inactive.
Screening Cc1noc(C)c1S(=O)(=O)Nc1ccc2c(c1)C(=O)N([C@H](C)CO)C[C@@H](C)[C@@H](CN(C)C(=O)NC1CCCCC1)O2 returned miR-122 sensor inactive.
For Cc1ccc(NC(=O)NNC(=O)Cn2nc(-c3ccccc3)c(-c3ccccc3)c(C#N)c2=O)cc1 the results were Keap1 Nrf2 FP inactive, miR-122 sensor 104, CAL PDZ FP-1 inactive, CAL PDZ FP-2 inactive and LANA DNA inh inactive.
Screening CN(C)Cc1cc(C(C)(C)C)cc(N2CCOCC2)c1O returned Keap1 Nrf2 FP inactive, miR-122 sensor inactive, CAL PDZ FP-1 inactive, CAL PDZ FP-2 89 and LANA DNA inh inactive.
For CC=Cc1ccc2n(c1=O)C[C@@H]1[C@@H](CO)[C@H](C(=O)N[C@@H](C)c3ccccc3)N(C)[C@H]21 (mixture of isomers) the results were miR-122 sensor inactive.
CCC(=O)N(C)C[C@@H]1Oc2cc(-c3ccncc3)ccc2S(=O)(=O)N([C@@H](C)CO)C[C@H]1C was read as miR-122 sensor inactive.
COc1cc(C)c(S(=O)(=O)NOCc2ccccc2)c(C)c1C was read as Keap1 Nrf2 FP inactive, miR-122 sensor inactive, CAL PDZ FP-1 inactive, CAL PDZ FP-2 inactive and LANA DNA inh inactive.
Screening COc1ccc(C(=O)C[n+]2cccc(Br)c2)cc1 returned Keap1 Nrf2 FP inactive, CAL PDZ FP-1 inactive, CAL PDZ FP-2 32 and LANA DNA inh inactive.
`Cc1ccc(OCCOc2cccc3ccc(C)nc23)c([N+](=O)[O-])c1` gave Keap1 Nrf2 FP inactive, miR-122 sensor inactive, CAL PDZ FP-1 inactive, CAL PDZ FP-2 inactive and LANA DNA inh inactive.
`Cc1noc(C)c1S(=O)(=O)Nc1ccc2c(c1)C(=O)N([C@@H](C)CO)C[C@@H](C)[C@H](CN(C)Cc1ccc(Cl)c(Cl)c1)OCCCC[C@@H](C)O2` gave miR-122 sensor inactive.
CCNC(=S)N1CCC(C(O)(c2ccccc2)c2ccccc2)CC1 was read as Keap1 Nrf2 FP inactive, CAL PDZ FP-1 inactive, CAL PDZ FP-2 inactive and LANA DNA inh inactive.
`COc1ccc(NC2CCCN(C(=O)c3csc(C(C)C)n3)C2)cc1OC` (configuration not stated) gave Keap1 Nrf2 FP inactive, miR-122 sensor inactive, CAL PDZ FP-1 inactive, CAL PDZ FP-2 inactive and LANA DNA inh inactive.
For C/C(CC(=O)Nc1cccnc1)=N\NC(=O)c1ccc([N+](=O)[O-])c(Cl)c1 the results were Keap1 Nrf2 FP inactive, CAL PDZ FP-1 inactive, CAL PDZ FP-2 inactive and LANA DNA inh inactive.
For CCOC(=O)c1cnc2nc(C(F)(F)F)[nH]n2c1=O the results were Keap1 Nrf2 FP inactive, miR-122 sensor inactive, CAL PDZ FP-1 inactive, CAL PDZ FP-2 103 and LANA DNA inh inactive.
Screening O=C(NNC(=O)c1cccnc1)Nc1ccc(Cl)c(Cl)c1 returned Keap1 Nrf2 FP inactive, miR-122 sensor inactive, CAL PDZ FP-1 inactive, CAL PDZ FP-2 inactive and LANA DNA inh inactive.
NC(=S)N=Nc1c(O)cc(O)c2[nH]c(=O)ccc12 was read as Keap1 Nrf2 FP 15, miR-122 sensor inactive, CAL PDZ FP-1 inactive, CAL PDZ FP-2 inactive and LANA DNA inh inactive.
`Cc1ccc(N/N=C(\C#N)C(=N)N2CCOCC2)cc1` gave Keap1 Nrf2 FP inactive, CAL PDZ FP-1 inactive, CAL PDZ FP-2 inactive and LANA DNA inh inactive.
For COc1ccc(NC(=O)C#Cc2ccccc2)cc1 the results were Keap1 Nrf2 FP inactive, miR-122 sensor inactive, CAL PDZ FP-1 inactive, CAL PDZ FP-2 63 and LANA DNA inh inactive.
Screening CCOc1ccc(NC(=O)CSc2nnc(CCNC(=O)c3ccc(OC)cc3)n2CC)cc1 returned Keap1 Nrf2 FP inactive, miR-122 sensor inactive, CAL PDZ FP-2 inactive and LANA DNA inh inactive.
C[C@@H]1CN([C@@H](C)CO)C(=O)Cc2cc(NC(=O)CCC(F)(F)F)ccc2O[C@@H]1CN(C)Cc1ccc2c(c1)OCO2 was read as miR-122 sensor inactive.
`CCN(CC)CCn1c2c(c(SCC(=O)NCc3ccccc3)nc1=O)CCCC2` gave Keap1 Nrf2 FP inactive, CAL PDZ FP-1 inactive, CAL PDZ FP-2 inactive and LANA DNA inh inactive.
COc1cc(S(=O)(=O)NC2CCCCC2)c(C)cc1C was read as Keap1 Nrf2 FP inactive, miR-122 sensor 163, CAL PDZ FP-1 inactive and LANA DNA inh inactive.

Source: PubChem BioAssay
